Hits are enriched below; roughly 1.3% of the tested compounds scored in any of these assays.
procasp3 activ = procaspase-3 (human) activation; activation, % at 8.5 µM; 330,000 compounds, 0.11% hits; recombinant procaspase-3 D3A, Ac-DEVD-pNA absorbance 405 nm; P42574; AID 463141;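 active means activation above the mean of all tested compounds plus 3 SD, cut at about 21% in these data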
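Test system: Procaspase-3 D3A mutant, all three cleavage aspartates alanine | Dosing: Single dose, 8.5 µM nominal compound, 0.8% DMSO | Schedule: 1 h preincubation, 2 h reaction | Technique: 405 nm absorbance of p-nitroaniline, reads at 0 and 120 min | Repeats: One well per compound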
CHT inh = inhibitors of human choline transporter CHT. 310,000 compounds, 0.86% hits. B-score at 10 µM. AID 488975. Q9GZV3. CHT-expressing cells, membrane potential dye, choline response; hits give low values;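 active means B-score over 3 SD under the library average, and starting fluorescence ratio not unusually high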;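 further: choline stimulus applied at its EC90 after an EC20 pre-addition; B-score computed on integrated fluorescence ratio after choline addition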
Target sequence (Q9GZV3 whole entry, looked up): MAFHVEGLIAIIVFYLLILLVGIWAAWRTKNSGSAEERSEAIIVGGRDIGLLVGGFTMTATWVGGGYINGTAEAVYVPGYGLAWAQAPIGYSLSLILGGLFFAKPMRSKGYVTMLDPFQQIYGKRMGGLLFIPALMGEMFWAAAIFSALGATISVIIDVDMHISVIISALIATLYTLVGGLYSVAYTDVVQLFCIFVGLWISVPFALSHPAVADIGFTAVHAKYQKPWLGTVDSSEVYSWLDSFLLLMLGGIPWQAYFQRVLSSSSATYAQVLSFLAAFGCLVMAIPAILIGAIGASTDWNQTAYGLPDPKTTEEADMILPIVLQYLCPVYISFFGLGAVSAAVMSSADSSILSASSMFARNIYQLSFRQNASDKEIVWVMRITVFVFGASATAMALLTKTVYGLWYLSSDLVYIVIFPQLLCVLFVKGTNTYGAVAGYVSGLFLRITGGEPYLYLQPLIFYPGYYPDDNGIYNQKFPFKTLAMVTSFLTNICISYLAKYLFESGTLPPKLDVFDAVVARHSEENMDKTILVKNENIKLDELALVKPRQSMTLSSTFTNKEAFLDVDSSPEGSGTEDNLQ
CHT allo act = allosteric activators of human choline transporter CHT; CHT-expressing cells, membrane potential dye, choline EC20; hits give high values; LV-AA mutant CHT in HEK293 cells; 310,000 compounds, 0.49% hits; B-score at 10 µM;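 active means initial fluorescence not abnormally high and integrated response B-score, plate-corrected, over 3 SD above library mean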
proCasp7 act = activates human procaspase-7, counter-screen for procaspase-3 activators; P55210; recombinant procaspase-7, Ac-DEVD-pNA absorbance 405 nm; D23A/D198A/D206A triple mutant, cannot self-cleave; scale: DMSO 0, 5 µM enzyme 100; activation, % at 8.5 µM; 330,000 compounds, 0.093% hits; AID 463210;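 active means percent activation above the screen-wide mean plus 3 SD, cut at about 25% in these data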
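Assay system: Uncleavable procaspase-7 mutant enzyme; Input: 2 µM procaspase-7 mutant as dispensed; Also added: DEVD-pNA substrate; Medium: Zinc-free HEPES pH 7.4 with 300 mM NaCl, 0.01% Triton X-100; Timing: 1 h compound preincubation, 2 h substrate cleavage, 25 °C; Measured by: Epi-absorbance of released pNA at 405 nm, two timepoints.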
proCasp7 act trip = counter-screen: procaspase-7 (human) activation in triplicate. shares compounds with procasp3 activ. recombinant procaspase-7, Ac-DEVD-pNA absorbance; asp23/198/206-to-Ala mutant, cannot self-cleave. activation, % at 8.5 µM. 210 tested, under 10 active;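 active means mean activation above a set limit taken from an earlier procaspase-7 screen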
procasp3 conf = confirmation of human procaspase-3 activators | 210 compounds, 10% hits | AID 488954 | activation, % at 8.5 µM | shares compounds with procasp3 activ | recombinant PC-3 D3A, Ac-DEVD-pNA absorbance 405 nm; 100% is higher-enzyme control;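 active means mean activation above a set limit carried over from the earlier primary screen, cut at about 22% in these data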
PC3 D3A act = counter-screen for dual procaspase-3/7 activators: human procaspase-3 activation | shares compounds with proCasp7 act | recombinant PC-3 D3A, Ac-DEVD-pNA absorbance 405 nm; aspartates 9, 28, 175 changed to alanine; 100% = enzyme control | activation, % at 8.5 µM | 290 tested, under 10 active;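 active means mean percent activation across triplicates above a set limit taken from the earlier primary procaspase-3 screen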
PC7 dual conf = confirmation of dual procaspase activators: human procaspase-7 activation; shares compounds with proCasp7 act; recombinant procaspase-7, Ac-DEVD-pNA absorbance 405 nm; D23A/D198A/D206A mutant that cannot self-cleave; activation, % at 8.5 µM; 290 tested, under 10 active; AID 493115;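 active means mean activation above a set limit carried over from the earlier primary screen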
CHT inh conf = human CHT inhibition, confirmatory screen; shares compounds with CHT inh; CHT-expressing cells, choline membrane potential dye; LV-to-AA substituted CHT, HEK293 cells; CHT activity remaining % of control (hits give low values), % at 10 µM; 2,400 compounds, 70% hits; AID 493221;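 active means choline transporter activity left, mean of duplicates at 10 µM, below buffer-only control mean minus 3 SD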;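 further: depolarization triggered by choline at its EC90 following an EC20 pre-addition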
HEK293 MPD ctr = activity in parental HEK293 cells lacking CHT; membrane potential ratio readout (active if shifted either direction beyond buffer ±3SD; no single direction) at 10 µM; shares compounds with CHT inh; AID 493222; membrane potential dye, choline response; active = decrease or increase beyond buffer ±3SD; 2,400 compounds, 4% hits;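 further: parental cells lack the transporter so any hit is non-specific; ratio is peak minus trough fluorescence over baseline after EC90 choline challenge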
A number is an active result; – = inactive; · = not tested or not shown; ! = a repeat was not active.

SMILES	procasp3 activ	CHT inh	CHT allo act	proCasp7 act	others
CCC(=NCCc1c[nH]c2ccccc12)c1c(O)n(C)c(=O)n(C)c1=O	–	-5.7	–	–	CHT inh conf=–;HEK293 MPD ctr=–
Cc1cccc(NC(=O)COC(=O)c2cc(C)n(C3CC3)c2C)c1	–	·	·	–
CC(=O)OCC[N+](C)(C)C	–	-7.5!	–	–	CHT inh conf=25%;HEK293 MPD ctr=–
O=c1cccc2n1CC1CC2CN(Cc2cccc(Cl)c2Cl)C1 (centres undefined)	–	-5.39	–	–	CHT inh conf=64.8%;HEK293 MPD ctr=–
CCCNC(=O)c1c(N)n(CC2CCCO2)c2nc3ccccc3nc12 (centres undefined)	–	–	–	–
CC[n+]1c(/C=C/C=C/c2ccc(N(C)C)cc2)sc2ccccc21	39.1	–	–	–	proCasp7 act trip=–;procasp3 conf=–
CCCCn1c(N)c(C(=O)NCc2cccs2)c2nc3ccccc3nc21	46.4	–	–	–	proCasp7 act trip=–;procasp3 conf=–
CN1CCN(c2ccc([N+](=O)[O-])c3cccnc23)CC1	–	–	7.07	–
COC(=O)C1=C(c2cccc(Cl)c2)C[C@@H]2CC[C@H]1N2C(=O)N1CCCC1	–	·	·	–
O=C(O)c1cc[c]([Hg][Cl])cc1	–	-6.1	–	–
CCS(=O)(=O)NCc1nnc2n1-c1ccc(Br)cc1C(c1ccccc1Cl)=NC2	–	–	–	–
N=c1c2c(n(Cc3ccc(Cl)cc3Cl)c3c1CCC3)CCCC2	–	–	6.4	–
COc1cc2c(cc1OC)-c1c(OC)c(OC)cc3c1C(C2)N(C)CC3 (centres undefined)	–	–	8.4	–
Brc1ccc2c(c1)C(OC1CN3CCC1CC3)c1ccccc1CS2 (centres undefined)	–	-6.5	–	–	CHT inh conf=34%;HEK293 MPD ctr=–
CCn1c(P(C)(=O)O)nc2cc(NC(=O)c3ccccc3F)ccc21	–	-12.4	–	–	CHT inh conf=–;HEK293 MPD ctr=–
Clc1cc(I)cc(Cl)c1NC1=NCCN1	–	-6.99	–	–	CHT inh conf=6.0%;HEK293 MPD ctr=–
CC1=NCCc2c1[nH]c1cc(O)ccc21	–	–	–	–
COc1cccc(-n2c(O)c(C=NCCN3CCNCC3)c(=O)[nH]c2=S)c1	–	–	–	–
Cc1ccc(-c2nc3ccccc3c(=O)n2-c2cc(C)ccn2)cc1	–	–	–	–
O=C(Nc1ccccc1)c1cc([N+](=O)[O-])ccc1N1CCNCC1	–	–	–	–
O=[N+]([O-])c1ccccc1-c1cc(-c2ccccc2)cc(-c2ccccc2)[n+]1Cc1ccccc1Cl	–	-5.28	–	–
COC(=O)C1=C(c2ccc3ccccc3c2)C[C@@H]2CC[C@H]1N2C(=O)N1CCC(C)CC1	–	·	·	–
CN(C)CCN(C(=O)COc1ccc(Cl)cc1)c1nc2cc3c(cc2s1)OCO3	–	–	–	–
CC1=CC2/C=C(\C)CCC(O)C(O)/C=C/C(=O)C23C(=O)NC(CC(C)C)C3C1C (centres undefined)	–	-6.53	–	–	CHT inh conf=24.1%;HEK293 MPD ctr=–
COC(=O)C1=C(c2ccc(F)cc2OCc2ccccc2)C[C@@H]2CC[C@H]1N2C(=O)N1CCCC1	–	·	·	–
SMILES	procasp3 activ	CHT inh	CHT allo act	proCasp7 act	others
O=C1NC(=O)N(c2ccc(Cl)cc2)C(=O)/C1=C/c1coc2ccc(O)cc2c1=O	–	-5.9	–	–	CHT inh conf=59%;HEK293 MPD ctr=–
CCc1nc2ccc(Br)cc2c(=O)n1-c1ccccc1C(F)(F)F	–	–	–	–
CC(NS(C)(=O)=O)c1nnc2n1-c1ccc(Br)cc1C(c1ccccc1Cl)=NC2 (centres undefined)	–	–	–	–
Oc1cc(Cl)ccc1Oc1ccc(Cl)cc1Cl	–	-5.02	–	–
CN1CCN(c2ccc([N+](=O)[O-])c(N3CCCCC3)c2)CC1	–	–	–	–
COCCO[C@H]1CCC2C3CC=C4C[C@@H](O)CC[C@]4(C)C3CC[C@@]21C (some centres undefined)	–	·	·	–
CCOc1cc2c(cc1OCC)-n1cccc1C(c1ccc(C)cc1C)NC2 (centres undefined)	–	–	–	–
CCOc1cc2c(cc1OCC)-n1cccc1C(c1cc(C)c(OC)cc1C)NC2 (centres undefined)	–	-5	–	–	CHT inh conf=–;HEK293 MPD ctr=–
CN(C)c1ccc(/C=C/C=C/c2sc3ccccc3[n+]2C)cc1	–	–	–	–
CC(C)OCCCNC(=O)c1c(N)n(CC2CCCO2)c2nc3ccccc3nc12 (centres undefined)	–	-5.1	–	–	CHT inh conf=–;HEK293 MPD ctr=–
C[N+](C)(C)CCOC(=O)CBr	–	-8	–	–	CHT inh conf=-8.4%;HEK293 MPD ctr=–
Cc1ccc(-c2nc3ccccc3c(=O)n2-c2cccc(C)n2)cc1	44.4	–	–	–	proCasp7 act trip=–;procasp3 conf=–
Nc1c(C(=O)NCc2ccco2)c2nc3ccccc3nc2n1Cc1ccccc1	–	–	–	45.8	PC3 D3A act=–;PC7 dual conf=–
CCOC(=O)c1c(C)n(Cc2ccccc2)c2ccc(OCC(O)CNC(C)(C)C)cc12 (centres undefined)	–	–	–	–
Cc1ccc(-c2cc(-c3ccccc3)cc(-c3ccccc3)[n+]2-c2ccccc2C(=O)O)cc1	–	–	–	–
C/C1=C\[C@@H](C)C/C=C/[C@H]2[C@@H]3O[C@]3(C)[C@@H](C)[C@H]3[C@H](Cc4c[nH]c5ccccc45)NC(=O)[C@]32C(=O)/C=C/C(=O)[C@@H]1O	–	–	–	–
Nc1c(C(=O)OC2CCCCC2)c2nc3ccccc3nc2n1CC1CCCO1 (centres undefined)	–	-8.6	–	–	CHT inh conf=51%;HEK293 MPD ctr=–

Screens: PubChem, several laboratories
